Redox H2O2 prof: compounds producing H2O2 with reducing agent – biochemical, NIH compound library profiling, artefact control for MLSCN library redox annotation, primary screen; DTT-dependent redox cycling H2O2, phenol red/HRP absorbance; 100% = 100 µM peroxide control, 0% = buffer; activation, % at 10 µM; 200,000 tested, 0.03% active; AID 878;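 active = activation of at least 50% relative to the plate's high and low controls in the primary single-dose screen; inactive = activation below 50%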;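 note: compound incubated with DTT at 0.8 mM final as the reducing agent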
MT stabilizer: stabilizes microtubules in HeLa cells | 200,000 tested, 0.83% active | AID 2205 | % tubulin-high responders, % at 10 µM | HeLa tubulin immunostaining HCS, 24 h; share of cells brighter than vehicle mean+2SD;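 active = plate Z-score above 3 for both tubulin-high and condensed-nucleus cell shares, with cell loss under 80%, at 10 µM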;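 note: anti alpha tubulin signal scored within the nucleus-defined area of each cell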
ROMK primary: modulators of human ROMK potassium channel. P48048. Tet-inducible ROMK, thallium flux fluorescence; actives lie on both sides. B-score at 10 µM. 130,000 tested, 2% active. AID 1918;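 active = signal ratio slope over the read window, or its plate-corrected B-score, at least 3 SD from the plate mean, either direction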;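 note: B-score of the F/F0 ratio slope over 7 to 12 s after thallium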
Target sequence (P48048 whole entry, looked up): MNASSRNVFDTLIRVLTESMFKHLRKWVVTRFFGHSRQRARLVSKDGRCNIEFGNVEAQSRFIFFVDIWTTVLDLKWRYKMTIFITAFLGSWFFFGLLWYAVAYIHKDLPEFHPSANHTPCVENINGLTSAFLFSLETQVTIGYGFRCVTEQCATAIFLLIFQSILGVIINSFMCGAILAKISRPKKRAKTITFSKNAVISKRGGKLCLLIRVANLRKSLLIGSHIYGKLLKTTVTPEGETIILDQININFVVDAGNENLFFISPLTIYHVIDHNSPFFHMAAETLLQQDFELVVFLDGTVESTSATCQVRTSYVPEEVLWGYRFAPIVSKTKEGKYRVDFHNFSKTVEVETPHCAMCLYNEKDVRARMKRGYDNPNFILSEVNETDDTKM
b-catenin transl: beta-catenin nuclear translocation modulation | 190,000 tested, 0.3% active | HeLa beta-catenin nuclear translocation, immunofluorescence imaging | nuclear translocation activity, % at 5 µM;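 active = nuclear translocation activity above 50% at 5 µM, with a well cell count of 50 or more; inconclusive = wells under 50 cells across six images, flagged as toxic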;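 note: per-cell ratio of nuclear to cytoplasmic median beta-catenin stain intensity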
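Test system: human HeLa cells, endogenous beta-catenin. Times: 24 h compound exposure, 37°C. Measured by: beta-catenin immunofluorescence imaging with DAPI.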
Cl transport mod: modulators of human KCC2 chloride dependent transport; Q9H2X9; KCC2 cells, thallium flux FluoZin-2 fluorescence; B-score of Tl+ flux slope (higher = more flux/activation; lower = inhibition) at 10 µM; 190,000 tested, 2.2% active; AID 1456;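 active = thallium flux slope and its plate-corrected score both differing from the plate sample mean at a set confidence after two filtering rounds, in either direction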;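 note: slope of fluorescence scaled to starting intensity during 10 to 20 s after thallium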
ROMK retest: retested hit modulating human ROMK potassium channel; shares compounds with ROMK primary; ROMK thallium flux, fluorescence ratio; stronger effect = lower value; normalized thallium flux (F/F0 slope) at 10 µM; 3,000 tested, 54% active; AID 1917;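 active = Flux at 10 µM at least 3 SD below or above vehicle control mean in one or both replicates; inconclusive = no clear call, values can overlap the other calls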
Of the large screens only hits and unclear results are named; the others gave an inactive call (follow-up assays come after a bar, where shown). This is a sample that favours compounds with a hit; in the whole collection about 3.7% have one here.

N#CC(c1ccc(Cl)nn1)c1c(F)cccc1Cl (stereo not drawn)	none
CC(=O)c1sc(N/N=C2\CC3CC2C(C)C3(C)C)nc1C (stereo not drawn)	none
CC1CCCCC1NC(=O)/C(C#N)=C/c1ccccc1F (stereo not drawn)	ROMK primary -5.8 | ROMK retest 0.043
CCOC(=O)c1c(O)c2c([nH]c1=O)CCCC2	none (no result: Cl transport mod)
CC(C)(C)c1ccc(C(=O)NNc2ncccc2-n2cccc2)cc1	none (no result: Redox H2O2 prof, MT stabilizer, ROMK primary)
Cc1cccc(/C(N)=N/OC(=O)COc2ccc(Cl)cc2)c1	none
O=C(OCn1nnc2ccccc2c1=O)C1COc2ccccc2O1 (stereo not drawn)	none (no result: ROMK primary, Cl transport mod)
COc1ccc(/C=C/C(=O)c2ccccc2)cc1Cn1nnc2ccccc21	none
CCN(CC)CCNC(=O)c1ccc(NC(=O)COc2ccccc2F)cc1	ROMK primary 1.9 (no result: Cl transport mod) | ROMK retest inactive
Cc1nn(C)cc1C(C)Nc1nc2nonc2nc1N1CCCCC1 (stereo not drawn)	none
O=[N+]([O-])c1ccc(N2CCN(S(=O)(=O)c3ccccc3)CC2)cc1NCc1ccco1	none (no result: ROMK primary)
CCn1ncc(Cl)c1C(=O)Nc1ccncc1	none (no result: ROMK primary)
Cc1sc2nnn(CC(=O)N3CCN(C(=O)c4ccco4)CC3)c(=O)c2c1C	none (no result: b-catenin transl)
CSc1ccc(/C=C(\C#N)C(=O)NC2CCCCC2C)cc1 (stereo not drawn)	ROMK primary -3.1 | ROMK retest 0.046
CC(=O)N1CCN(CC(=O)Nc2cccc(S(=O)(=O)N3CCCCCC3)c2)CC1	none (no result: Cl transport mod)
c1nnc(NC2=NCCC2)s1	ROMK primary 1.6 (no result: b-catenin transl) | ROMK retest inactive
CCC/C(=N/NC(=O)c1ccccc1Cl)c1ccccc1	none (no result: ROMK primary)
COc1ccccc1NC(=O)c1ccc2c(c1)nnn2C	none
CC(C)(C)NC(=O)C(c1ccc(F)cc1)N(Cc1ccccc1Cl)C(=O)c1ccn[nH]1 (stereo not drawn)	none
C=CCNc1nc(-c2ccc(O)c(C(N)=O)c2)cs1	none (no result: Cl transport mod) | ROMK retest inactive
CCCSc1cc(=O)n(-c2ccc(F)cc2)nc1C(=O)OCC	none (no result: Cl transport mod)
O=C(COC(=O)/C=C/c1ccc(S(=O)(=O)N2CCOCC2)cc1)NCc1ccc(F)cc1	ROMK primary 5 | ROMK retest inactive
O=C(CCCN1C(=O)c2ccccc2C1=O)NC1CCCCCC1	ROMK primary 1.2 | ROMK retest inactive
CCc1ccc(C2C(C(=O)O)c3ccccc3C(=O)N2C)cc1 (stereo not drawn)	none
O=C(CSc1nc2ccccc2c(=O)n1Cc1ccccc1)NCc1ccco1	none (no result: ROMK primary)
Cc1ccc(-n2nnnc2Sc2ccc(S(=O)(=O)NCCN(C)C)cc2[N+](=O)[O-])cc1	ROMK primary -3.5 | ROMK retest 0.057
O=C(O)c1ccc(OCCn2ccnc2)cc1	none (no result: Cl transport mod) | ROMK retest inactive
N#CC1=C(N)NC(SCC(=O)O)=C(C#N)C12CCCC2	none
O=S(=O)(c1cccc(S(=O)(=O)N2CCCC2)c1)c1cccc(S(=O)(=O)N2CCCC2)c1	ROMK primary -5.7 | ROMK retest 0.066
Cc1cc(C(=O)CN2C(=O)C(=O)N(Cc3ccccc3)C2=O)c(C)n1-c1ccc2c(c1)OCCO2	none
COCCn1nnnc1C(c1cccc(C(F)(F)F)c1)N1CCN(Cc2ccccc2)CC1 (stereo not drawn)	ROMK primary -3.9 | ROMK retest 0.054
c1ccc(CCc2nn3c(-c4ccncc4)nnc3s2)cc1	none
O=C(CCCC(=O)N1CCN(c2ccc([N+](=O)[O-])cc2)CC1)c1ccccc1	ROMK primary -3.2 | ROMK retest 0.058
CCCCCCCC1CC(CSC(=N)N)OC1=O (stereo not drawn)	ROMK primary -5 | ROMK retest 0.058
Cc1nn(CCCC(=O)N2CCN(c3ccc(F)cc3)CC2)c(C)c1[N+](=O)[O-]	ROMK primary -6 | ROMK retest 0.054
C=CCn1c(SCC(=O)Nc2cc3oc4ccccc4c3cc2OC)nnc1-c1cnccn1	none (no result: ROMK primary) | ROMK retest 0.065
CC(=O)c1cccc(NC(=S)N2c3ccccc3CC2C)c1 (stereo not drawn)	none
O=C(O)COc1ccccc1/C=N/NC(=O)c1cc(-c2ccc(Cl)cc2)nc2ccccc12	none (no result: Redox H2O2 prof, MT stabilizer, ROMK primary)
CCOC(=O)C1CCN(C(=O)COc2cc(C)c(Br)cc2C)CC1	ROMK primary -4.9 | ROMK retest 0.058
c1ccc(-c2nnc3sc(-c4ccncc4)nn23)cc1	none (no result: b-catenin transl)
COc1ccc(CN(C(=O)c2cc3ccccc3oc2=O)C2CCS(=O)(=O)C2)cc1 (stereo not drawn)	none (no result: Redox H2O2 prof, MT stabilizer, ROMK primary)
N=c1c2ccccc2nnn1-c1ccc(C(F)(F)F)cc1	none
O=C(CN1C(=O)NC2(CCCC2)C1=O)N1CCc2ccccc2C1	ROMK primary 2.2 | ROMK retest inactive
Cc1ccc(-c2nnc(CSc3nnc(COc4ccccc4)n3-c3ccccc3)o2)cc1	ROMK primary -3.5 | ROMK retest 0.053
COc1cc(CNCCc2ccc(S(N)(=O)=O)cc2)ccc1OCc1ccc(Cl)cc1	ROMK primary -2.6 | ROMK retest 0.058
OCC1(CCOc2ccccc2)CCN(C2Cc3ccccc3C2)CC1	ROMK primary -3 | ROMK retest 0.058
Cc1ccc(Cn2nnc3c(=O)n(CC(=O)c4ccccc4)cnc32)cc1	none (no result: ROMK primary)
COc1ccc(N=C2O/C(=C/c3sc(=S)n(CC4CCCO4)c3O)N=C2C#N)cc1 (stereo not drawn)	none (no result: Redox H2O2 prof, MT stabilizer, ROMK primary) | ROMK retest 0.055
CCn1c(-c2ccccc2)c[nH]c1=S	none (no result: ROMK primary)
CCCCCCCC[n+]1cccc2c3ccccc3ccc21	none (no result: ROMK primary, b-catenin transl) | ROMK retest 0.052
CCOC(Cn1ccc(=O)[nH]c1=O)OCC	none (no result: Redox H2O2 prof, MT stabilizer)
Cc1nc(/C=C\C(=O)O)c2cc(C)oc2n1	none
COc1cccc(CNCCc2c[nH]c3ccccc23)c1OCc1ccccc1	none (no result: ROMK primary) | ROMK retest 0.059
Cc1cc(S(=O)(=O)NCC(C)C)ccc1OCC(=O)N1CCOCC1	none (no result: ROMK primary)
COc1ccc(CNc2oc(COc3ccc(Cl)cc3)nc2C#N)cc1	ROMK primary -2.1 | ROMK retest inactive
O=C(NC1CCCCC1)C(c1cccnc1)N(C(=O)CCl)c1cccc(Cl)c1 (stereo not drawn)	MT stabilizer 14, ROMK primary -3.3 | ROMK retest 0.051
Cc1cc(S(=O)(=O)N2CCCOC2CNC(=O)C(=O)NCc2ccco2)ccc1F (stereo not drawn)	none
C=CC[n+]1c(-c2ccc(Cl)cc2Cl)csc1Nc1ccc(NC(C)=O)cc1	ROMK primary 2.5 | ROMK retest inactive
O=c1c2ccccc2nnn1CSc1nnc(C2COc3ccccc3O2)n1-c1ccccc1 (stereo not drawn)	ROMK primary -2.9 | ROMK retest 0.042
Cc1cccc(C)c1NC(=O)C1c2cccc[n+]2CC(=O)N1Cc1cccs1 (stereo not drawn)	none
CC1CCCC(C(=O)O)N1C(=O)CCS (stereo not drawn)	ROMK primary 2.2 (no result: b-catenin transl) | ROMK retest inconclusive

Source: PubChem BioAssay
